Test results taken from ChEMBL document CHEMBL1122273, “5-sulfamoylorthanilic acids, a sulfonamide series with salidiuretic activity” (J Med Chem, 1983).

Assays:
Canis familiaris [1] = experiment: Saluretic activity in the dog measured as concentration of Na+ in urinary excretion (2 animals/dose) at (dose 1.56 mg/Kg, perorally); format: functional, Canis lupus familiaris, Urine
Procedure, shortened: (§1)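 Male beagles trained to rest on a table and to accept stomach tube and catheter. Food withdrawn 24 h before, tap water ad libitum. Bladder emptied by catheter, then 20 mL/kg tap water by stomach tube. Catheterized hourly up to 8 h with 4 mL/kg water orally each time; first 2 h urine served as control. Oral dosing after second catheterization. Pooled 1–6 h urine; Na⁺/K⁺ by flame photometry, Cl⁻ argentometrically.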

Canis familiaris [2] = experiment: Diuretic activity in the dog (2 animals/dose) at (dose 1.56 mg/Kg), when administered perorally; format: functional, Canis lupus familiaris, Urine
Procedure, shortened: (§2)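 Trained male beagles, fasted 24 h with tap water ad libitum. Bladder emptied by catheter, then 20 mL/kg tap water by stomach tube, with 4 mL/kg water at each hourly catheterization up to 8 h. The first 2 h of urine served as control. Oral dosing came after the second catheterization, and 1–6 h urine was pooled. Na⁺ and K⁺ were measured by flame photometry, Cl⁻ argentometrically, in mequiv/kg.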

Canis familiaris [3] = experiment: Salidiuretic activity in the dog measured as concentration of Cl - in urinary excretion (2 animals/dose) at (dose 1.56 mg/Kg, perorally); format: functional, Canis lupus familiaris, Urine
Procedure, shortened: (§3)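 Male beagles trained to the procedures, food withdrawn 24 h before, tap water ad libitum. Bladder emptied by catheter, then 20 mL/kg tap water by stomach tube, plus 4 mL/kg orally at each hourly catheterization up to 8 h. The first 2 h of urine served as control. Compound given orally after the second catheterization. Urine from 1–6 h post-dose pooled; Na⁺ and K⁺ by flame photometry, Cl⁻ argentometrically, in mequiv/kg.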

Canis familiaris [4] = experiment: Salidiuretic activity in the dog measured as concentration of K+ in urinary excretion (2 animals/dose) at (dose 1.56 mg/Kg, perorally); format: functional, Canis lupus familiaris, Urine; procedure, shortened: as §3
Rattus norvegicus [5] = species on record: Rattus norvegicus; experiment: Diuretic activity in the rats, determined by a modified Lipschitz test; format: functional, Urine
Procedure, shortened: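 Modified Lipschitz test: rats deprived of water 24 h, grouped in threes of similar weight in diuresis funnels. Oral dose of 50 mg/kg, suspended in 2% starch solution, by stomach tube.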

Rattus norvegicus [6] = species on record: Rattus norvegicus; experiment: Saluretic activity in the rat measured as concentration of chloride in urine; format: functional
Procedure, shortened: (§4)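 Rats deprived of food 24 h, water ad libitum, dosed 50 mg/kg by stomach tube as suspension in 2% starch, no extra water load. Groups of three in diuresis funnels; urine over first 5 h collected. Na⁺ and K⁺ by flame photometry, Cl⁻ argentometrically; expressed as mequiv/kg.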

Rattus norvegicus [7] = species on record: Rattus norvegicus; experiment: Saluretic activity in the rat measured as concentration of K+ in urine; format: functional; procedure, shortened: as §4
Rattus norvegicus [8] = species on record: Rattus norvegicus; experiment: Saluretic activity in the rat measured as concentration of Na+ in urine; format: functional; procedure, shortened: as §4
Canis familiaris [9] = experiment: Saluretic activity in the dog measured as concentration of Na+ in urinary excretion (2 animals/dose) at (dose 1.56 mg/Kg, po); format: functional, Canis lupus familiaris, Urine; procedure, shortened: as §1
Canis familiaris [10] = experiment: Saluretic activity in the dog measured as concentration of K+ in urinary excretion (2 animals/dose) at (dose 1.56 mg/Kg, po); format: functional, Canis lupus familiaris, Urine; procedure, shortened: as §1
Canis familiaris [11] = experiment: Saluretic activity in the dog measured as concentration of Cl - in urinary excretion (2 animals/dose) at (dose mg/Kg, po); format: functional, Canis lupus familiaris, Urine; procedure, shortened: as §3
[12] = It is the ratio, measured as saluretic activity in the dog as concentration of Na+ in urinary excretion (dose 1.56 mg/Kg, po) to that of K; format: functional, Urine; procedure, shortened: as §2
[13] = It is the ratio, measured as saluretic activity in the dog as concentration of Cl- in urinary excretion (dose 1.56 mg/Kg, po) to that of (Na+)+(K+); format: functional, Urine; procedure, shortened: as §2
Canis familiaris [14] = experiment: Sailuric activity in the dog measured as concentration of Cl - in urinary excretion (2 animals/dose) at (dose 1.56 mg/Kg, po); format: functional, Canis lupus familiaris, Urine; procedure, shortened: as §3
Canis familiaris [15] = experiment: Sailuric activity in the dog measured as concentration of K+ in urinary excretion (2 animals/dose) at (dose 1.56 mg/Kg, po); format: functional, Canis lupus familiaris, Urine; procedure, shortened: as §3
Canis familiaris [16] = experiment: Sailuric activity in the dog measured as concentration of Na+ in urinary excretion (2 animals/dose) at (dose 1.56 mg/Kg, po); format: functional, Canis lupus familiaris, Urine; procedure, shortened: as §3
[17] = It is the ratio, measured as saluretic activity in the dog as concentration of Na+ in urinary excretion (dose 1.56mg/Kg, po) to that of K; format: functional, Urine; procedure, shortened: as §2

| Structure (SMILES) | Saluretic activity (Canis familiaris [1]) [m equiv 6hr-1 kg-1] | Diuretic activity (Canis familiaris [2]) [ml kg-1 6hr-1] | Saldiuretic activity (Canis familiaris [3]) [m equiv 6hr-1 kg-1] | Saldiuretic activity (Canis familiaris [4]) [m equiv 6hr-1 kg-1] | Diuretic activity (Rattus norvegicus [5]) [mL/kg] | Saluretic activity (Rattus norvegicus [6]) [m equiv 5hr-1 kg-1] | Saluretic activity (Rattus norvegicus [7]) [m equiv 5hr-1 kg-1] | Saluretic activity (Rattus norvegicus [8]) [m equiv 5hr-1 kg-1] | Saluretic activity (Canis familiaris [9]) [m equiv 6hr-1 kg-1] | Saldiuretic activity (Canis familiaris [10]) [m equiv 6hr-1 kg-1] | Saldiuretic activity (Canis familiaris [11]) [m equiv 6hr-1 kg-1] | Ratio [12] | Ratio [13] | Saldiuretic activity (Canis familiaris [14]) [m equiv 6hr-1 kg-1] | Saldiuretic activity (Canis familiaris [15]) [m equiv 6hr-1 kg-1] | Saluretic activity (Canis familiaris [16]) [m equiv 6hr-1 kg-1] | Ratio [17] |
| --- | --- | --- | --- | --- | --- | --- | --- | --- | --- | --- | --- | --- | --- | --- | --- | --- | --- |
| NS(=O)(=O)c1cc(S(=O)(=O)[O-])c(NCCc2ccco2)cc1Cl.[Na+] | 0.56 | 29.3 | 0.76 | 0.15 | 1.9 | 6.1 | 1.8 | 4.6 | – | – | – | – | – | – | – | – | – |
| NS(=O)(=O)c1cc(S(=O)(=O)[O-])c(NCc2ccco2)cc1[S+]([O-])c1ccccc1.[K+] (stereo not drawn) | – | 48.4 | – | – | 0.8 | 1.7 | 1.5 | 0.8 | 0.59 | 0.33 | 1.27 | 1.8 | 1.3 | – | – | – | – |
| NS(=O)(=O)c1cc(S(=O)(=O)[O-])c(NCc2ccco2)cc1S(=O)(=O)C1CCCC1.[Na+] | – | 58 | – | – | 4.3 | 9.5 | 2 | 8 | – | – | – | – | 1 | 5.26 | 1.02 | 4.24 | 4.2 |
